Reference: PubChem BioAssay
Records with an inconclusive call do not appear.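 Rule for the calls, unless noted: active = viability increase at or above a cutoff of the median across tested compounds plus 3 SD (cut at about 8.5% in these data, passing the limit was not always enough); inconclusive = some gains above the cutoff, reason not given; inactive = the rest.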

Columns and labels:
[1] = S. cerevisiae growth inhibition in permissive medium (OD615), pilot counter-assay for S. cerevisiae lifespan shortening project, permissive growth control (AID 705;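 active = growth inhibition above 25% in both replicates, a cutoff set 3 SD above the mean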); conditions: OD615, 24 h, at 10 µM, active compounds read high
Outline: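 Material: engineered DeaD yeast; compound dosing: one dose 10 µM, DMSO 0.25% final; measure: yeast growth inhibition indicated by reduced 24 h OD615; detection: OD615 turbidity read; incubation: cells pre-grown 4 h, then 24 h compound exposure, 30 °C humidified; medium: permissive synthetic complete medium with raffinose and galactose carbon sources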

[2] = S. cerevisiae growth inhibition in restrictive medium, OD615, pilot screen, restrictive growth control, yeast lifespan reduction project (AID 706;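 active = growth inhibition above a set limit, 3 SD over mean compound inhibition, in both replicates, cut at about 43% in these data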;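 note: modified DeaD lifespan yeast strain shifted to restrictive glucose medium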); conditions: OD615, 48 h, at 10 µM, active compounds read high
Outline: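 material = engineered S. cerevisiae DeaD strain | medium = glucose-based CSMM-D restrictive medium | times = 4 h pre-incubation, 48 h exposure at 30 °C | technique = OD615 absorbance reading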

[3] = doxorubicin toxicity protection in MRP-1 cells – H69AR cells, CellTiter-Glo, duplicate, MRP-1 activator project, pilot screen (AID 807); conditions: H69AR viability with doxorubicin, CellTiter-Glo luminescence; at 10 µM; active compounds read high;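 note: compound pretreatment 18-22 h then 72 h combined with doxorubicin; 0% = doxorubicin alone and 100% = vehicle without doxorubicin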
[4] = viability of HCT116 without oncogenic beta-catenin – human colon tumor cells, pilot screen (AID 823;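 active = cell viability at or below a set limit in both duplicate runs, the limit being the all-compound median minus 4 SD, cut at about 23% in these data, passing the limit was not always enough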;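 note: 0% = wells killed by 20 µM Hyamine and 100% = untreated DMSO cell wells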); conditions: HCT116 beta-catenin knockout viability, CellTiter-Glo, 60 h; at 10 µM; active compounds read low
[5] = viability of PTEN-null HCT116 cells – cell-based, HCT116 clonal line, CellTiter-Glo, pilot screen (AID 824;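 active = viability at or below 27.92% in each of two runs, the all-compound median minus 4 SD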;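 note: 0% = 20 µM Hyamine control and 100% = vehicle cell control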); conditions: HCT116 PTEN-deleted viability, 60 h, at 10 µM, active compounds read low
[6] = RAM pathway blockade in budding yeast – dse1pr::URA3 reporter, 5-FOA selection, pilot screen (AID 869;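 active = inhibition over a set limit, the all-compound mean plus 3 SD, in both replicate runs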;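 note: 0% = DMSO wells with no growth and 100% = 10 µM 1-NA-PP1 with full growth; RAM network block rescues cells from 5-FOA so hits raise OD615 growth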); conditions: S. cerevisiae dse1pr::URA3 5-FOA growth, OD615, 2 d; at 10 µM; active compounds read high; strain carries analog-sensitive mutant Cbk1 kinase
[7] = RAM signaling pathway blockade in yeast – S. cerevisiae, Pdr1DBD-CYC8 efflux-inhibited sensitized strain, primary screen (AID 1298;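 active = RAM network inhibition above 8.4% in each of two replicates, 3 SD over the compound average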;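 note: 0% = DMSO untreated cells without growth and 100% = 10 µM 1-NA-PP1 full growth; higher means more yeast growth rescued from 5-FOA killing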); conditions: S. cerevisiae cbk1-as DSE1-URA3 strain, 5-FOA growth OD615, 2 d; at 50 µM; active compounds read high

COc1ccc(C2CC(=O)c3cnc(NC(=O)c4ccccc4)nc3C2)cc1OC (stereo not given)
inactive: growth inhibition [1] -3.28% | growth inhibition [2] -0.645% | viability increase [3] -3.55% | viability [4] 105% | viability [5] 96.6% | inhibition [6] 0.895% | RAM network inhibition [7] 5.34%

CCOC(=O)c1c(NC(=O)c2cc(C3CC3)on2)sc(C(C)=O)c1C
inactive: growth inhibition [1] -3.19% | growth inhibition [2] 0.635% | viability increase [3] -1.49% | viability [4] 104% | viability [5] 93.3% | inhibition [6] 1.64% | RAM network inhibition [7] -0.58%

O=C(C1=C(O)C(=O)N(c2ncccn2)C1c1cccs1)c1ccco1 (stereo not given)
inactive: growth inhibition [1] 0.75% | growth inhibition [2] 7.12% | viability increase [3] -4.29% | viability [4] 86.5% | viability [5] 85.3% | inhibition [6] 1.54% | RAM network inhibition [7] 1.69%

COc1ccc(S(=O)(=O)N2CCN(c3cccc(C)c3C)CC2)cc1
inactive: growth inhibition [1] -16.7% | growth inhibition [2] -13.3% | viability increase [3] 1.83% | viability [4] 97.9% | viability [5] 90.5% | inhibition [6] 1.02% | RAM network inhibition [7] 2.58%

Cc1nc2ccccc2c2oc(C(=O)N3CCc4ccccc43)cc12
inactive: growth inhibition [1] -11.5% | growth inhibition [2] -16.6% | viability increase [3] -0.71% | viability [4] 95.5% | viability [5] 89.1% | inhibition [6] 0.625% | RAM network inhibition [7] -0.73%

Cn1c(NC(=O)c2ccc(Cl)cc2Cl)cc(=O)n(C)c1=O
inactive: growth inhibition [1] -4.17% | growth inhibition [2] 0.265% | viability increase [3] -2.37% | viability [4] 98.7% | viability [5] 90.8% | inhibition [6] 0.95% | RAM network inhibition [7] -0.2%

COc1ccc(S(=O)(=O)Cc2ccc(C(=O)N3CCN(C(=O)c4ccco4)CC3)o2)cc1
inactive: growth inhibition [1] 0.785% | growth inhibition [2] 1.27% | viability increase [3] -2.09% | viability [4] 92.8% | viability [5] 100% | inhibition [6] 2.06% | RAM network inhibition [7] 3.94%

CSc1nnc(NC(=O)C2CCCCC2)s1
inactive: growth inhibition [1] -7.81% | growth inhibition [2] -6.62% | viability increase [3] 0.06% | viability [4] 97% | viability [5] 99.3% | inhibition [6] -0.045% | RAM network inhibition [7] 0.63%

O=C(Nc1nccs1)C1CCCN(S(=O)(=O)c2cccc3cccnc23)C1 (stereo not given)
inactive: growth inhibition [1] -3.46% | growth inhibition [2] 11.8% | viability increase [3] -1.85% | viability [4] 71.2% | viability [5] 68.6% | inhibition [6] 1.6% | RAM network inhibition [7] 4.95%

O=C(NCCCn1ccnc1)c1cccc(S(=O)(=O)Nc2ccccc2F)c1
inactive: growth inhibition [1] -13.9% | growth inhibition [2] -26.1% | viability increase [3] -0.61% | viability [4] 92.3% | viability [5] 92.8% | inhibition [6] 2.51% | RAM network inhibition [7] 5.99%

Cc1ccc(CN2C(=O)/C(=C3\SC(N4CCOCC4)=NC3=O)c3cc(Br)ccc32)cc1
inactive: growth inhibition [1] -10.5% | growth inhibition [2] -12.1% | viability increase [3] -1.85% | viability [4] 76.7% | viability [5] 79.7% | inhibition [6] 0.615% | RAM network inhibition [7] 9.54%

CCC(C)(c1ccc(C(=O)OC)s1)c1ccc(C(=O)OC)s1
inactive: growth inhibition [1] -5.53% | growth inhibition [2] -2.49% | viability increase [3] 1.15% | viability [4] 73.3% | viability [5] 76.8% | inhibition [6] 0.63% | RAM network inhibition [7] 1.02%

CCOC(=O)Cn1c(=O)oc2cc(S(=O)(=O)NC3CCCc4ccccc43)ccc21 (stereo not given)
inactive: growth inhibition [1] -9.8% | growth inhibition [2] -15.4% | viability increase [3] -0.67% | viability [4] 88.3% | viability [5] 92.2% | inhibition [6] 4.13% | RAM network inhibition [7] 3.75%

O=C(NCCC1=CCCCC1)NC1CCCCC1
inactive: growth inhibition [1] -7.04% | growth inhibition [2] 8.29% | viability increase [3] -0.3% | viability [4] 87.2% | viability [5] 87.3% | inhibition [6] 1.33% | RAM network inhibition [7] 5.84%

CCn1c(CCCNC(=O)c2cccs2)nc2ccccc21
inactive: growth inhibition [1] -6.02% | growth inhibition [2] -11.4% | viability increase [3] -2.77% | viability [4] 104% | viability [5] 96.1% | inhibition [6] 2.48% | RAM network inhibition [7] 1.95%

CC(C)Cn1c(CN2C(=O)c3ccccc3C2=O)nc2ccccc2c1=O
inactive: growth inhibition [1] -8.43% | growth inhibition [2] -9.18% | viability increase [3] -0.19% | viability [4] 98.4% | viability [5] 93.4% | inhibition [6] 3.54% | RAM network inhibition [7] 5.36%

O=C(Nc1ccccc1)C1CC=CCC1C(=O)OCC1CCCO1 (stereo not given)
inactive: growth inhibition [1] -9.52% | growth inhibition [2] -20.7% | viability increase [3] 0.15% | viability [4] 102% | viability [5] 102% | inhibition [6] 2.69% | RAM network inhibition [7] 0.98%

Cc1cc(OCc2ccc(F)cc2)nc(-c2ccccc2O)n1
inactive: growth inhibition [1] -0.25% | growth inhibition [2] -3.18% | viability increase [3] 2.19% | viability [4] 76.6% | viability [5] 70.3% | inhibition [6] 1.35% | RAM network inhibition [7] 2.72%

COc1ccc(N(CC(=O)N2CCN(c3ccccc3)CC2)S(=O)(=O)c2c(C)noc2C)cc1
inactive: growth inhibition [1] -9.29% | growth inhibition [2] -0.83% | viability increase [3] -4.48% | viability [4] 93.7% | viability [5] 85.6% | inhibition [6] 0.315% | RAM network inhibition [7] 3.7%

O=C1CC(c2nc3ccccc3[nH]2)CN1Cc1ccccc1 (stereo not given)
inactive: growth inhibition [1] -0.355% | growth inhibition [2] -0.09% | viability increase [3] -1.02% | viability [4] 101% | viability [5] 95% | inhibition [6] 1.07% | RAM network inhibition [7] 0.96%

CC1=C(C(=O)OC(C)C)C(c2ccc(Br)s2)NC(=O)N1C (stereo not given)
inactive: growth inhibition [1] -17% | growth inhibition [2] -22.3% | viability increase [3] 0.85% | viability [4] 70.6% | viability [5] 77% | inhibition [6] 0.54% | RAM network inhibition [7] 2.29%

Cc1ccc2oc(=O)c3cnn(CC(=O)NC4CCCCC4C)c3c2c1 (stereo not given)
inactive: growth inhibition [1] -14% | growth inhibition [2] -9.46% | viability increase [3] -2.9% | viability [4] 95.1% | viability [5] 84.1% | inhibition [6] 1.73% | RAM network inhibition [7] 0.7%

CN1CCCN(Cc2ccccc2C(F)(F)F)CC1
inactive: growth inhibition [1] 1.78% | growth inhibition [2] 1.52% | viability increase [3] -1.78% | viability [4] 97.6% | viability [5] 98.1% | inhibition [6] 1.25% | RAM network inhibition [7] 1.53%

CCOC(=O)C1CCN(c2c(N3CCN(Cc4ccccc4)CC3)c(=O)c2=O)CC1
inactive: growth inhibition [1] -4.1% | growth inhibition [2] -4.49% | viability increase [3] -0.78% | viability [4] 90.5% | viability [5] 86.3% | inhibition [6] 1.52% | RAM network inhibition [7] 6.15%

CCOC(=O)c1[nH]c2ccccc2c1NC(=O)c1ccc(Br)o1
inactive: growth inhibition [1] -6.18% | growth inhibition [2] -1.93% | viability increase [3] -3.95% | viability [4] 70.3% | viability [5] 69.9% | inhibition [6] 0.96% | RAM network inhibition [7] 7.09%

COC(=O)CN1C(=O)COc2ccc(Cl)cc21
inactive: growth inhibition [1] 4.22% | growth inhibition [2] -4.81% | viability increase [3] -0.89% | viability [4] 104% | viability [5] 94% | inhibition [6] 0.605% | RAM network inhibition [7] 2.29%

CCC(=O)NCCn1c(C)cc2ccccc21
inactive: growth inhibition [1] 8.84% | growth inhibition [2] 11.4% | viability increase [3] -0.96% | viability [4] 104% | viability [5] 92% | inhibition [6] 1.91% | RAM network inhibition [7] -0.46%

COc1cccc(C2NC(=O)NC(C)=C2C(=O)Nc2cc(OC)ccc2OC)c1 (stereo not given)
inactive: growth inhibition [1] -7.14% | growth inhibition [2] 0.605% | viability increase [3] -0.51% | viability [4] 95.2% | viability [5] 94.9% | inhibition [6] 1.15% | RAM network inhibition [7] 5.92%

O=C(O)C1CCCCC1C(=O)NCc1cn2ccccc2n1 (stereo not given)
inactive: growth inhibition [1] -16.1% | growth inhibition [2] -10.5% | viability increase [3] -1.38% | viability [4] 110% | viability [5] 93.7% | inhibition [6] 0.43% | RAM network inhibition [7] 9.11%

Cn1c(NC(=O)c2ccccc2)cc(=O)n(C)c1=O
inactive: growth inhibition [1] -19% | growth inhibition [2] -9.99% | viability increase [3] -1.36% | viability [4] 100% | viability [5] 93.8% | inhibition [6] 1.12% | RAM network inhibition [7] 1.26%

CCc1nnc(NC(=O)C2Cc3ccccc3C(=O)O2)s1 (stereo not given)
inactive: growth inhibition [1] -13.9% | growth inhibition [2] -14.9% | viability increase [3] 1.66% | viability [4] 102% | viability [5] 104% | inhibition [6] 1.32% | RAM network inhibition [7] 5.85%

Cc1cccc(NC(=O)C2CCCN2S(=O)(=O)c2cccc3cccnc23)c1 (stereo not given)
inactive: growth inhibition [1] -13% | growth inhibition [2] -6.59% | viability increase [3] -3.17% | viability [4] 85.3% | viability [5] 84% | inhibition [6] 0.065% | RAM network inhibition [7] 1.73%

CN(CCCC(=O)Nc1nccs1)S(=O)(=O)c1ccc(Cl)cc1
inactive: growth inhibition [1] -0.375% | growth inhibition [2] 0.355% | viability increase [3] -1.24% | viability [4] 110% | viability [5] 97.7% | inhibition [6] 1.51% | RAM network inhibition [7] 0.41%

CC1=CC(C)(C)N(C(=O)CSc2nnc(-c3ccccc3)o2)c2ccc(C)cc21
inactive: growth inhibition [1] -10% | growth inhibition [2] 2.73% | viability increase [3] -5.46% | viability [4] 62% | viability [5] 66.2% | inhibition [6] 0.325% | RAM network inhibition [7] 6.03%

Cc1ccc(C)c(N2CCN(c3ncnc4c3cnn4-c3ccccc3)CC2)c1
inactive: growth inhibition [1] -11.6% | growth inhibition [2] -18.3% | viability increase [3] 2.4% | viability [4] 72.5% | viability [5] 68.6% | inhibition [6] 3.82% | RAM network inhibition [7] 7.43%
